Results from ChEMBL document CHEMBL4130562, “Design, Synthesis, and Antibacterial Evaluation of Oxazolidinones with Fused Heterocyclic C-Ring Substructure” (ACS Med Chem Lett, 2017).
Values after ≈ are worked out from the molar mass of the structure shown.

Legend:
CYP2C19 = CYP2C19 (Homo sapiens, UniProt P33261); test: Inhibition of CYP2C19 (unknown origin) at 10 uM; type: ADME
Outline: (§1)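 Each test compound was tested at a single concentration of 10 μM against CYP1A2, 2C8, 2C9, 2C19, 2D6 and 3A4. Results are reported as percent inhibition.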

CYP1A2 = target: T1, CYP1A2 (Homo sapiens, UniProt P05177); test: Inhibition of CYP1A2 (unknown origin) at 10 uM; type: ADME; outline: as §1
T1 sequence (P05177 whole entry): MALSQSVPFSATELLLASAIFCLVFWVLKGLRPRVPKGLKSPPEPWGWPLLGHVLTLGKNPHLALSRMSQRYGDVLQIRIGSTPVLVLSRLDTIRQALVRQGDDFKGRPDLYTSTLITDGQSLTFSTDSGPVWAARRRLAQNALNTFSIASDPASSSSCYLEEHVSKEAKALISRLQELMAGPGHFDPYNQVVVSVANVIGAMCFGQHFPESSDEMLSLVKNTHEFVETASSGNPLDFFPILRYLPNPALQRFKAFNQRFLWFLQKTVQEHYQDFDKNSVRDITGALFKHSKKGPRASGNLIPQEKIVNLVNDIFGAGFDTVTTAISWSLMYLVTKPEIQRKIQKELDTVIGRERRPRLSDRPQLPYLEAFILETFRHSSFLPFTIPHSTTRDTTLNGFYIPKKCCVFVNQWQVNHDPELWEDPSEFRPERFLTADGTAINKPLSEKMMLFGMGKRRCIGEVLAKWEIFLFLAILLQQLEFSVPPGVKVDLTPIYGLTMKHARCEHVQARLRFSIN

Streptococcus pneumoniae = test: Antibacterial activity against Streptococcus pneumoniae 55143 by microbroth dilution method; type: functional
CYP2C9 = CYP2C9 (Homo sapiens, UniProt P11712); test: Inhibition of CYP2C9 (unknown origin) at 10 uM; type: ADME; outline: as §1
Chain of CYP2C9 (P11712 whole entry): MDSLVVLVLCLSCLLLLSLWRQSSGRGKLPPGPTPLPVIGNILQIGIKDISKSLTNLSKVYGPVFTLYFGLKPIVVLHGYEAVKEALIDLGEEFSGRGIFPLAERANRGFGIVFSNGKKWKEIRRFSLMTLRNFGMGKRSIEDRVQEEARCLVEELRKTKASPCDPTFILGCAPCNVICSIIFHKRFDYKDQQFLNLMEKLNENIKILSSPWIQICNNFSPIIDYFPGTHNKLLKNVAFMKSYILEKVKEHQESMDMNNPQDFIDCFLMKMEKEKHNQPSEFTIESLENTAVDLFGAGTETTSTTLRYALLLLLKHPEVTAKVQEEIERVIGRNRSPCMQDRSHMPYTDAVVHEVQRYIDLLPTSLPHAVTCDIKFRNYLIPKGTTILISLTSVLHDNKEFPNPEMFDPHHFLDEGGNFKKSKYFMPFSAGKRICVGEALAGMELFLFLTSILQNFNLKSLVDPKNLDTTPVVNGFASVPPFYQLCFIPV

[1] = Solubility in pH 6.8 buffer; type: physicochemical
Outline: (§2)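 Aqueous solubility was measured in buffers at pH 1.2 and pH 6.8 and reported in μg/mL.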

CYP2C8 = target: T2, CYP2C8 (Homo sapiens, UniProt P10632); test: Inhibition of CYP2C8 (unknown origin) at 10 uM; type: ADME; outline: as §1
T2 sequence (P10632 whole entry): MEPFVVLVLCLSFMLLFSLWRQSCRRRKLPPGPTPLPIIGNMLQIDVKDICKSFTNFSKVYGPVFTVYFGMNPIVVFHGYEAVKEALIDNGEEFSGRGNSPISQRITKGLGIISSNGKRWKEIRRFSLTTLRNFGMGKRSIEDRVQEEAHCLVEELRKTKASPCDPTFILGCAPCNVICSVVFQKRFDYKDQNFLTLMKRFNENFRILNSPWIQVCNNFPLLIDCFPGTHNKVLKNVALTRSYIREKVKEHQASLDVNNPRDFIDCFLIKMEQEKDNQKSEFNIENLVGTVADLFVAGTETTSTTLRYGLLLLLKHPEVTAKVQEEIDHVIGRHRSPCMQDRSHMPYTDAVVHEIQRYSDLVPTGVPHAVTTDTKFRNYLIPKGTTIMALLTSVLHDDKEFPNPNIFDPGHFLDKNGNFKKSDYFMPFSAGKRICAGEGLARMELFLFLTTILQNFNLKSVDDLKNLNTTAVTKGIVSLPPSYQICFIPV

CYP3A4 = CYP3A4 (Homo sapiens, UniProt P08684); test: Inhibition of CYP3A4 (unknown origin) at 10 uM; type: ADME; outline: as §1
Chain of CYP3A4 (P08684 whole entry): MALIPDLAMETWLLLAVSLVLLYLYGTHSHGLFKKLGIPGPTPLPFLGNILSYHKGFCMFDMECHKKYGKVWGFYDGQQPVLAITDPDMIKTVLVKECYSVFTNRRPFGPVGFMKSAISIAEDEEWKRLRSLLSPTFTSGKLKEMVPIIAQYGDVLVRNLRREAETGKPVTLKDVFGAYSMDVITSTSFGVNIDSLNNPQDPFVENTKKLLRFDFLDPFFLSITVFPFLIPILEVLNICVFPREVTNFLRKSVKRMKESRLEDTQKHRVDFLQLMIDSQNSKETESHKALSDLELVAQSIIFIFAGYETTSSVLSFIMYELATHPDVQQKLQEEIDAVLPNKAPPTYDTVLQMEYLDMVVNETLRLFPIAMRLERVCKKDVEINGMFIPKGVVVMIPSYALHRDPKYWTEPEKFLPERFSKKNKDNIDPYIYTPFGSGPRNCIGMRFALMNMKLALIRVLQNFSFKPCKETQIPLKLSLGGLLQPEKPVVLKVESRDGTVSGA

Enterococcus faecium = test: Antibacterial activity against Enterococcus faecium 19434 by microbroth dilution method; type: functional
CYP2D6 = CYP2D6 (Homo sapiens, UniProt P10635); test: Inhibition of CYP2D6 (unknown origin) at 10 uM; type: ADME; outline: as §1
Chain of CYP2D6 (P10635 whole entry): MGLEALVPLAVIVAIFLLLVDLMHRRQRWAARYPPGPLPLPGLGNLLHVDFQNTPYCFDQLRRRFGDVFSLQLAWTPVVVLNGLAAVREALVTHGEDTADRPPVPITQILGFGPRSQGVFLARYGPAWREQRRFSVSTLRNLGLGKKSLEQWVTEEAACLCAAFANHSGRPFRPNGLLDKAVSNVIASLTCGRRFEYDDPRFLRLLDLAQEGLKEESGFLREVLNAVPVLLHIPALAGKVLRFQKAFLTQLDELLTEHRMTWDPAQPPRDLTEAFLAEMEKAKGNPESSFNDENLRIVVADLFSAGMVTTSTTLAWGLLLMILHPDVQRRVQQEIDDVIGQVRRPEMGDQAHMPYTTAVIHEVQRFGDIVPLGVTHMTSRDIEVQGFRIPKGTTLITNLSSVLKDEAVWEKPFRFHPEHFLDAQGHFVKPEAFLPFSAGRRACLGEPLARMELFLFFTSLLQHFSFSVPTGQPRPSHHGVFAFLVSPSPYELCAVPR

[2] = Solubility in pH 1.2 buffer; type: physicochemical; outline: as §2
Staphylococcus aureus [3] = test: Antibacterial activity against Staphylococcus aureus ATCC 33591 by microbroth dilution method; type: functional
[4] = Lipophilicity, log D of the compound at pH 7.4; type: physicochemical; conditions: buffer
Staphylococcus aureus [5] = test: Antibacterial activity against Staphylococcus aureus ATCC 29213 by microbroth dilution method; type: functional
Staphylococcus aureus [6] = test: Antibacterial activity against linezolid-resistant Staphylococcus aureus by microbroth dilution method; type: functional
Staphylococcus aureus [7] = test: Antibacterial activity against methicillin-resistant Staphylococcus aureus 1201984 by microbroth dilution method; type: functional
[8] = Metabolic stability in mouse liver microsomes assessed as parent compound remaining level; type: ADME, microsome
Outline: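 Compound was incubated with mouse liver microsomes to assess phase I metabolism. Read-out is percent of parent compound remaining.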

Haemophilus influenzae = test: Antibacterial activity against Haemophilus influenzae ATCC 49247 by microbroth dilution method; type: functional
Enterococcus faecalis = test: Antibacterial activity against Enterococcus faecalis ATCC 29212 by microbroth dilution method; type: functional
[9] = system: Staphylococcus epidermidis; test: Antibacterial activity against Staphylococcus epidermidis ATCC 14990 by microbroth dilution method; type: functional
Staphylococcus aureus [10] = test: Antibacterial activity against Staphylococcus aureus ATCC 6538P by microbroth dilution method; type: functional
Streptococcus pyogenes = test: Antibacterial activity against Streptococcus pyogenes ATCC 19615 by microbroth dilution method; type: functional

Chain of CYP2C19 (P33261 whole entry): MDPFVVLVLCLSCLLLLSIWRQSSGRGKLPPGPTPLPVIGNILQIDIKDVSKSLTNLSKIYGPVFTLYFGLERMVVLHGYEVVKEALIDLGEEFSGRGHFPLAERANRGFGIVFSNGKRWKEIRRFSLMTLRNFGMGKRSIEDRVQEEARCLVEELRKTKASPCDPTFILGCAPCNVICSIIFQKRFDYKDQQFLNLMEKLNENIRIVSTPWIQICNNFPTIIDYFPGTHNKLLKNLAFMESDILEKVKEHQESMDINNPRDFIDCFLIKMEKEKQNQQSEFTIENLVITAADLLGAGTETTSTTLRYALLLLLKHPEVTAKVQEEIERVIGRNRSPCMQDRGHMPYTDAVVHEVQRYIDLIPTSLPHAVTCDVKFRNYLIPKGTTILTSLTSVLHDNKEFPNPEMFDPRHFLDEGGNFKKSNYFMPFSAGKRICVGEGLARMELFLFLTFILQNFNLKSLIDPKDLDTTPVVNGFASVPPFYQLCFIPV

| Structure (SMILES) | MIC (Streptococcus pneumoniae) [µg/mL] | MIC (Enterococcus faecium) [µg/mL] | MIC (Staphylococcus aureus [3]) [µg/mL] | MIC (Staphylococcus aureus [5]) [µg/mL] | MIC (Staphylococcus aureus [6]) [µg/mL] | MIC (Staphylococcus aureus [7]) [µg/mL] | MIC (Haemophilus influenzae) [µg/mL] | MIC (Enterococcus faecalis) [µg/mL] | MIC [9] [µg/mL] | MIC (Staphylococcus aureus [10]) [µg/mL] | MIC (Streptococcus pyogenes) [µg/mL] | also measured |
| --- | --- | --- | --- | --- | --- | --- | --- | --- | --- | --- | --- | --- |
| O=C1COc2ccc(-c3ccc(N4C[C@H](CO)OC4=O)cc3F)cc2N1 | < 0.06 | < 0.06 | 0.5 (≈ 1.4 µM) | 0.125 (≈ 0.349 µM) | 1 (≈ 2.79 µM) | 0.5 (≈ 1.4 µM) | 0.5 (≈ 1.4 µM) | < 0.06 | < 0.06 | < 0.06 | < 0.06 | inhibition at 10 µM (CYP2C19): 29%; inhibition at 10 µM (CYP1A2): 4%; inhibition at 10 µM (CYP2C9): 12%; solubility [1]: 5.2 µg/mL (≈ 14.5 µM); inhibition at 10 µM (CYP2C8): 0%; inhibition at 10 µM (CYP3A4): 0%; inhibition at 10 µM (CYP2D6): 4%; solubility [2]: 4.4 µg/mL (≈ 12.3 µM); logD [4]: 1.9; Stability [8]: 113% |
| O=C1NCCOc2ccc(-c3ccc(N4C[C@H](CO)OC4=O)cc3F)cc21 | 0.5 (≈ 1.34 µM) | 0.5 (≈ 1.34 µM) | 1 (≈ 2.69 µM) | 0.5 (≈ 1.34 µM) | 4 (≈ 10.7 µM) | 0.5 (≈ 1.34 µM) | 1 (≈ 2.69 µM) | 0.5 (≈ 1.34 µM) | 0.25 (≈ 0.671 µM) | 0.25 (≈ 0.671 µM) | 0.5 (≈ 1.34 µM) | – |
| CC(=O)NC[C@H]1CN(c2ccc(-c3ccc4c(c3)NC(=O)CO4)c(F)c2)C(=O)O1 | 0.06 (≈ 0.15 µM) | 0.03 (≈ 0.0751 µM) | 0.5 (≈ 1.25 µM) | 0.125 (≈ 0.313 µM) | 1 (≈ 2.5 µM) | 0.5 (≈ 1.25 µM) | 0.25 (≈ 0.626 µM) | 0.03 (≈ 0.0751 µM) | 0.06 (≈ 0.15 µM) | 0.125 (≈ 0.313 µM) | 0.06 (≈ 0.15 µM) | inhibition at 10 µM (CYP2C19): 20%; inhibition at 10 µM (CYP1A2): 6%; inhibition at 10 µM (CYP2C9): 13%; solubility [1]: 15 µg/mL (≈ 37.6 µM); inhibition at 10 µM (CYP2C8): 12%; inhibition at 10 µM (CYP3A4): 0%; inhibition at 10 µM (CYP2D6): 10%; solubility [2]: 22 µg/mL (≈ 55.1 µM); logD [4]: 1.9; Stability [8]: 84% |
| O=C1Cc2ccc(-c3ccc(N4C[C@H](CO)OC4=O)cc3F)cc2N1 | 0.125 (≈ 0.365 µM) | 0.25 (≈ 0.73 µM) | 32 (≈ 93.5 µM) | 1 (≈ 2.92 µM) | 4 (≈ 11.7 µM) | 32 (≈ 93.5 µM) | 2 (≈ 5.84 µM) | 0.25 (≈ 0.73 µM) | < 0.06 | 0.25 (≈ 0.73 µM) | 0.125 (≈ 0.365 µM) | – |
| CC(=S)NC[C@H]1CN(c2ccc(-c3ccc4c(c3)NC(=O)CO4)c(F)c2)C(=O)O1 | 0.06 (≈ 0.144 µM) | 0.06 (≈ 0.144 µM) | 0.125 (≈ 0.301 µM) | 0.06 (≈ 0.144 µM) | 0.125 (≈ 0.301 µM) | 0.06 (≈ 0.144 µM) | 0.125 (≈ 0.301 µM) | 0.06 (≈ 0.144 µM) | 0.06 (≈ 0.144 µM) | 0.06 (≈ 0.144 µM) | 0.06 (≈ 0.144 µM) | – |
| CS(=O)(=O)NC[C@H]1CN(c2ccc(-c3ccc4c(c3)NC(=O)CO4)c(F)c2)C(=O)O1 | 0.25 (≈ 0.574 µM) | 0.125 (≈ 0.287 µM) | 1 (≈ 2.3 µM) | 8 (≈ 18.4 µM) | 8 (≈ 18.4 µM) | 1 (≈ 2.3 µM) | 0.5 (≈ 1.15 µM) | 0.25 (≈ 0.574 µM) | 0.5 (≈ 1.15 µM) | 0.25 (≈ 0.574 µM) | 0.25 (≈ 0.574 µM) | – |
| Cl.NC[C@H]1CN(c2ccc(-c3ccc4c(c3)NC(=O)CO4)c(F)c2)C(=O)O1 | 4 | 4 | 16 | 8 | > 32 | 8 | 4 | 8 | 4 | 4 | 4 | – |
| O=C1CCOc2ccc(-c3ccc(N4C[C@H](CO)OC4=O)cc3F)cc2N1 | 0.25 (≈ 0.671 µM) | 0.125 (≈ 0.336 µM) | 0.5 (≈ 1.34 µM) | 0.125 (≈ 0.336 µM) | 2 (≈ 5.37 µM) | 0.125 (≈ 0.336 µM) | 0.5 (≈ 1.34 µM) | 0.25 (≈ 0.671 µM) | 0.06 (≈ 0.161 µM) | 0.06 (≈ 0.161 µM) | 0.25 (≈ 0.671 µM) | – |
